From ChEMBL document CHEMBL1133874, “Synthesis of N(1)-substituted analogues of (2R,4R)-4-amino-pyrrolidine-2,4-dicarboxylic acid as agonists, partial agonists, and antagonists of group II metabotropic glutamate receptors” (Bioorg Med Chem Lett, 2001) come the findings set out here.

Holding throughout (type): functional
Assay [1] has as its target T1, Metabotropic glutamate receptor 3 (Rattus norvegicus, UniProt P31422). The assay can be described thus: Inhibitory concentration required for antagonistic activity at Metabotropic glutamate receptor 3.
The target of assay [2] is T2, Metabotropic glutamate receptor 2 (Rattus norvegicus, UniProt P31421). Kind of assay: Inhibitory concentration required for antagonistic activity at Metabotropic glutamate receptor 2. In a few lines:
(§1)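 Antagonism at mGluR2 stably expressed in CHO cells, tested against 2 μM glutamate and read as forskolin-induced cAMP formation. Dose-response curves; means ± SEM from at least three experiments run in triplicate.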

The target of assay [3] is T3, Metabotropic glutamate receptor 6 (Rattus norvegicus, UniProt P35349). The assay can be described thus: Effective concentration for agonistic activity at Metabotropic glutamate receptor 6; Not active.
T3 sequence (P35349 whole entry): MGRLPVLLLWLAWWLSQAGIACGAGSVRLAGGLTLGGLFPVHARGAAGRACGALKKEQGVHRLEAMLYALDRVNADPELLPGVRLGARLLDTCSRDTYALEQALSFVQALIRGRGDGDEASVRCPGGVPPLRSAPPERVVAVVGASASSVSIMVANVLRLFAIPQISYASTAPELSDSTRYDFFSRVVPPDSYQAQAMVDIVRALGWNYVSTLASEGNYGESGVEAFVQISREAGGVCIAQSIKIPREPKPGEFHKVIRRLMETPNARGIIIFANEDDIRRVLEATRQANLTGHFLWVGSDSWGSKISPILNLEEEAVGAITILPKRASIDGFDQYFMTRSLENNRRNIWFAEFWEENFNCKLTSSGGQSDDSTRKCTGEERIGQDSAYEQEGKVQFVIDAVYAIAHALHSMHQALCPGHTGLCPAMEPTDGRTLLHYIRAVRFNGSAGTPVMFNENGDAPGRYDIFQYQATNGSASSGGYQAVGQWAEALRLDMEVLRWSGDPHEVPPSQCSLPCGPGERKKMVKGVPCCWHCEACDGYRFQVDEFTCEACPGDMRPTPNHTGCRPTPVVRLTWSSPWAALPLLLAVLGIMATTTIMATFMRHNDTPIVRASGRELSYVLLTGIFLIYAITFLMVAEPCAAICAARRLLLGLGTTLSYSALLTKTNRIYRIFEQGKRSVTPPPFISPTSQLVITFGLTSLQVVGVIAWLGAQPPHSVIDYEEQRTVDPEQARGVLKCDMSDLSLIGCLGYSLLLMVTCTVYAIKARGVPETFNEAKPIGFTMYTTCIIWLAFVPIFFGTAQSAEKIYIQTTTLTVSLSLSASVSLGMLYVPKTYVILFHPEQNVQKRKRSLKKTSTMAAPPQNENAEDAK
Assay [4] deals with T2, Metabotropic glutamate receptor 2. The assay can be described thus: Effective concentration required for agonistic activity at Metabotropic glutamate receptor 2.
In assay [5] the target is T1, Metabotropic glutamate receptor 3. Kind of assay: Effective concentration required for agonistic activity at Metabotropic glutamate receptor 3. In a few lines: (§2)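 Agonist activity at mGluR3, stably expressed in CHO cells together with a chimeric construct. Dose-response curves; means ± SEM from at least three experiments run in triplicate.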
The target is the same in assay [6]. The assay can be described thus: Effective concentration required for agonistic activity at Metabotropic glutamate receptor 3; Not active. In a few lines: as §2
The target is the same in assay [7]. The assay can be described thus: Inhibitory concentration required for antagonistic activity at Metabotropic glutamate receptor 3; Not active.
Assay [8] concerns the target T3, Metabotropic glutamate receptor 6. Kind of assay: Effective concentration required for agonistic activity at Metabotropic glutamate receptor 6.
The target in assay [9] is T2, Metabotropic glutamate receptor 2. Kind of assay: Effective concentration required for partial agonistic activity at Metabotropic glutamate receptor 2; Partial agonist.
Assay [10] concerns the target T3, Metabotropic glutamate receptor 6. The assay can be described thus: Effective concentration required for partial agonistic activity at Metabotropic glutamate receptor 6; Partial agonist.
The target in assay [11] is T1, Metabotropic glutamate receptor 3. Kind of assay: Effective concentration required for partial agonistic activity at Metabotropic glutamate receptor 3; Partial agonist. In a few lines:
as §2

For assay [12], the target named is T2, Metabotropic glutamate receptor 2. Kind of assay: Effective concentration required for agonistic activity at Metabotropic glutamate receptor 2; Not active.
Assay [13] shares this target. The assay can be described thus: Inhibitory concentration required for antagonistic activity at Metabotropic glutamate receptor 2; Not active. In a few lines:
as §1

T2 sequence (P31421 whole entry): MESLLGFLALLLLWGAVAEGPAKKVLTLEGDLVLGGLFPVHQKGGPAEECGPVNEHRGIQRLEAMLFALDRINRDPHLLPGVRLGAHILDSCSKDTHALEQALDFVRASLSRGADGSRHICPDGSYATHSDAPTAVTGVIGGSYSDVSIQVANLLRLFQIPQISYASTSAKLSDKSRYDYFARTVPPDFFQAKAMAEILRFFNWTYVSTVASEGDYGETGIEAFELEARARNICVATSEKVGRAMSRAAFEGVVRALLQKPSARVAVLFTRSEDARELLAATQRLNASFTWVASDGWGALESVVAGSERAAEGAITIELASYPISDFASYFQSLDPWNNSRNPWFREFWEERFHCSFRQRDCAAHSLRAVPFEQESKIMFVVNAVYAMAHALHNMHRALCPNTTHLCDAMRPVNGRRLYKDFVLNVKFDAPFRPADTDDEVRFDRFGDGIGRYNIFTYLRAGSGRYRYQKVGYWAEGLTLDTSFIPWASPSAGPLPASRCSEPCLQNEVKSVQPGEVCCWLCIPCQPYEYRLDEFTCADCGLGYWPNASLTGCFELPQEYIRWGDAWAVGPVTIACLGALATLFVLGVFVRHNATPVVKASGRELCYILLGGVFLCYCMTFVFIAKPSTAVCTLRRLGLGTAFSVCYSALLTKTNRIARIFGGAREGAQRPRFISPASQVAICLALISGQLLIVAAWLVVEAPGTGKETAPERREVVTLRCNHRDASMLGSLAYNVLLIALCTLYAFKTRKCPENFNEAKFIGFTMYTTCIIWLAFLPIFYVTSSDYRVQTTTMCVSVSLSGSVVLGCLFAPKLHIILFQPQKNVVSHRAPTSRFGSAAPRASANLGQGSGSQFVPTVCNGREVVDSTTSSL
T1 sequence (P31422 whole entry): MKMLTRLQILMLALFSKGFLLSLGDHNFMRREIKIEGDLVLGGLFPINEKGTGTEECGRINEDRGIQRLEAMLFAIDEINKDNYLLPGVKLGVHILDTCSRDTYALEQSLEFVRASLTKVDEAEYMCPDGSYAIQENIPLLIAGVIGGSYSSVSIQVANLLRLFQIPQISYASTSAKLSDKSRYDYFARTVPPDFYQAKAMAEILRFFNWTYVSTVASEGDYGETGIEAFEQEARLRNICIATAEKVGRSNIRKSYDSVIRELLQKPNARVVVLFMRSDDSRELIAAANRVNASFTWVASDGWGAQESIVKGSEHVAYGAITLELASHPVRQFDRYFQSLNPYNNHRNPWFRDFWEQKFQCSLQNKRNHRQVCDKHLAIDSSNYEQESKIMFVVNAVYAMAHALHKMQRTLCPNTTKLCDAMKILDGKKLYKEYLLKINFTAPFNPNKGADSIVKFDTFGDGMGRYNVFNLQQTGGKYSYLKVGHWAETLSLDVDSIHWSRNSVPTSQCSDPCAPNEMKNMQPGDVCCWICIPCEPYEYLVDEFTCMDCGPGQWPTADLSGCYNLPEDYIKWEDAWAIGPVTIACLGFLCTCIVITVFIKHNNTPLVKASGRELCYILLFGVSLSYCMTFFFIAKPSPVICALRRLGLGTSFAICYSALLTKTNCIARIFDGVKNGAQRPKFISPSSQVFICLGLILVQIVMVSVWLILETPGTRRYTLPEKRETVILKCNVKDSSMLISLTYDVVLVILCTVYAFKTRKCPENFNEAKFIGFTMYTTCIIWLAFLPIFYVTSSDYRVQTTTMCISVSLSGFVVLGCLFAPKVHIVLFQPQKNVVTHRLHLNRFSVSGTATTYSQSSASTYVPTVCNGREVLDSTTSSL

Consider `CC(N)(C(=O)O)c1ccc(C(=O)O)cc1` (configuration not stated), for which the half-maximal inhibitory concentration (IC50) turned out to be 270 µM in assay [1] and 290 µM in assay [2]. Further, the concentration for a half-maximal effect (EC50) result in assay [3] is on record as “Not Active”.
For the molecule `N[C@@]1(C(=O)O)CN[C@@H](C(=O)O)C1`, the EC50 in [4] is 0.48 µM; in assay [5], 1.7 µM; in [3], “Not Active”.
In assay [1], `CC(N)(C(=O)O)C1CC1C(=O)O` (configuration not stated) showed an IC50 of 68 µM. The EC50 entry in assay [3] is recorded as “Not Active”.
For `Cl.Cl.N[C@]1(C(=O)O)C[C@H](C(=O)O)N(Cc2cccc(O)c2)C1`, the half-maximal effective concentration (EC50) entry is “Not Active” in assay [6], 950 µM in assay [4] and “Not Active” in [3]. In [7], the 50% inhibitory concentration (IC50) result was “Not Active”.
As to `N[C@]1(C(=O)O)C[C@H](C(=O)O)N(C(C(=O)O)c2ccccc2)C1` (some centres not stated), half-maximal inhibition in [1] (IC50) required 21 µM. Besides, a half-maximal effect in assay [8] (EC50) was put at 22 µM.
For `Cl.Cl.N[C@]1(C(=O)O)C[C@H](C(=O)O)N(Cc2ccccc2C#Cc2ccccc2)C1`, the 50% inhibitory concentration (IC50) in assay [1] was found to be 23 µM. Besides, the EC50 result in [3] is “Not Active”.
As for `N[C@]1(C(=O)O)C[C@H](C(=O)O)N(Cc2cccc([N+](=O)[O-])c2)C1`, the IC50 in [1] came out at 93 µM. For the same molecule, the EC50 in [8] turned out to be 100 µM.
Take `Cl.Cl.N[C@]1(C(=O)O)C[C@H](C(=O)O)N(Cc2ccc(C(=O)O)cc2)C1`: the EC50 result is “Not Active” in assay [6], 58 µM in assay [8] and 4.7 µM in assay [9]. Moreover, in assay [7], the IC50 result was “Not Active”.
Regarding `N[C@]1(C(=O)O)C[C@H](C(=O)O)N(Cc2ccccc2O)C1`, the IC50 in assay [1] was 27 µM. The figures for the EC50 in assay [10] and in assay [4] were 88 µM and 6.1 µM, respectively.
Regarding `Cl.Cl.Cl.Nc1ccc(CN2C[C@@](N)(C(=O)O)C[C@@H]2C(=O)O)cc1`, the values for the EC50 entry in [6], in assay [9] and in assay [3] were “Not Active”, 2.3 µM and “Not Active”, respectively. Besides, the half-maximal inhibitory concentration (IC50) entry in assay [7] is “Not Active”.
`Cl.Cl.Cl.Nc1ccccc1CN1C[C@@](N)(C(=O)O)C[C@@H]1C(=O)O`: the EC50 result in assay [6] is “Not Active”; in assay [4], 35 µM; in [3], “Not Active”. Moreover, in assay [7], the IC50 result is given as “Not Active”.
Regarding `COc1ccc(CN2C[C@@](N)(C(=O)O)C[C@@H]2C(=O)O)cc1`, half-maximal inhibition in [1] (IC50) required 190 µM. This molecule also registered a concentration giving a half-maximal response (EC50) in assay [8] of 320 µM.
For the molecule `N[C@]1(C(=O)O)C[C@H](C(=O)O)N(Cc2ccc(O)cc2)C1`, the concentration for a half-maximal effect (EC50) was 74 µM in assay [8], 7.5 µM in assay [11] and 24 µM in [4].
For the molecule `Cl.Cl.Cl.N[C@]1(C(=O)O)C[C@H](C(=O)O)N(Cc2ccccn2)C1`, the figures for the concentration giving a half-maximal response (EC50) in [4], in assay [5] and in [3] were 37 µM, 37 µM and “Not Active”, respectively.
Regarding `Cl.Cl.N[C@]1(C(=O)O)C[C@H](C(=O)O)N(Cc2cc([N+](=O)[O-])cc([N+](=O)[O-])c2)C1`, the half-maximal effective concentration (EC50) result in [12] was “Not Active”; in [6] it was “Not Active”; in [8], 210 µM. In addition, the concentration for half-maximal inhibition (IC50) entry in assay [7] and in assay [13] was “Not Active” each time.
Turning to `Cl.Cl.N[C@]1(C(=O)O)C[C@H](C(=O)O)N(CC(=O)O)C1`, the EC50 entry in assay [6] was “Not Active”; in assay [9], 0.61 µM; in assay [3] it was “Not Active”. Moreover, the 50% inhibitory concentration (IC50) entry in assay [7] is “Not Active”.
Turning to `N[C@]1(C(=O)O)C[C@H](C(=O)O)N(Cc2ccccc2[N+](=O)[O-])C1`, the 50% effective concentration (EC50) in assay [8] stood at 110 µM; in [4], 4 µM; in assay [5], 6.8 µM.
Regarding `Cl.Cl.N[C@]1(C(=O)O)C[C@H](C(=O)O)N(Cc2ccccc2C(=O)O)C1`, the EC50 entry in assay [6] is “Not Active”; in assay [4], 33 µM; in assay [3], “Not Active”. Besides, the IC50 entry in assay [7] is given as “Not Active”.
Consider `Cl.Cl.N[C@]1(C(=O)O)C[C@H](C(=O)O)N(Cc2ccc([N+](=O)[O-])cc2)C1`, for which the concentration for a half-maximal effect (EC50) result is “Not Active” in assay [6], 160 µM in [4] and “Not Active” in assay [3]. In addition, in [7], the half-inhibitory concentration (IC50) entry is given as “Not Active”.
`N[C@]1(C(=O)O)C[C@H](C(=O)O)N(Cc2ccccc2Br)C1` showed a concentration giving a half-maximal response (EC50) in [8] of 310 µM.
In the case of `Cl.Cl.N[C@]1(C(=O)O)C[C@H](C(=O)O)N(Cc2cccc(C(=O)O)c2)C1`, the concentration giving a half-maximal response (EC50) result in [12] is “Not Active”; in [6], “Not Active”; in [8], 57 µM. Besides, the concentration for half-maximal inhibition (IC50) result in [7] and in [13] was “Not Active” each time.

By IC50 is commonly meant the point on the concentration scale where inhibition reaches its midpoint. Low readings indicate higher potency, high ones lower potency. One may read the EC50 as the concentration at which the effect is half-maximal. A high value points to a less potent agent.
